Assays:
[1] = species: Rattus norvegicus; test: Compound was evaluated for its activity at solubilized receptor (CHAPS/salt-solubilized preparation) from rat frontal cortex; assay type: functional, organism-based; conditions: for IC50: Rattus norvegicus, Frontal cortex
[2] = species: Rattus norvegicus; test: Compound was evaluated for its activity at membrane-bound receptor (M+L+P fraction) from rat frontal cortex; assay type: functional, organism-based; conditions: for IC50: Rattus norvegicus, Frontal cortex
[3] = Half life time was determined; assay type: ADME
Procedure, shortened: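 Kinetics of [3H]-7-aminoketanserin at rat frontal cortex receptors, membrane-bound (M+L+P) or CHAPS/salt-solubilized. Association ran for 20 min. Dissociation was started by adding a 1000-fold excess of pipamperone and treated as first-order. Means ± SD of independent triplicate experiments.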

[4] = biological target: T1, Adrenergic receptor alpha-1 (Rattus norvegicus, UniProt P15823+P23944+P43140); test: Compound was evaluated for binding activity against [3H]-WB- 4101 as radioligand for alpha-1 adrenergic receptor; assay type: protein assay
T1 sequence (P15823 whole entry): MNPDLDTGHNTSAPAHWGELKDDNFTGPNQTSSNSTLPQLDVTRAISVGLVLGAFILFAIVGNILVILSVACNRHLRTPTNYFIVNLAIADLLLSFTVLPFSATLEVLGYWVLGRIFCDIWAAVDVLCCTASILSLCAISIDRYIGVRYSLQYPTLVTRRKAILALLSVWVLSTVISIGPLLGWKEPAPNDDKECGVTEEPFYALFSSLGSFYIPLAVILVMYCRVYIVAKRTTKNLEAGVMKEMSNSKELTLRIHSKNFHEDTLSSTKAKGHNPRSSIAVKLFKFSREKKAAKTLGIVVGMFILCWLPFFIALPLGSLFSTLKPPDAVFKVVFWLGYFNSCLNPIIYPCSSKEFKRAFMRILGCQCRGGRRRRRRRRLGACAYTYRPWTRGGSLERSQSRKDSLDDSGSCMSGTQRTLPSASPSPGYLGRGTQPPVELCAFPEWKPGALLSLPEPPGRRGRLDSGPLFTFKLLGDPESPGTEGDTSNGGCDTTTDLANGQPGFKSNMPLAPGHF
T1 sequence (P23944 whole entry): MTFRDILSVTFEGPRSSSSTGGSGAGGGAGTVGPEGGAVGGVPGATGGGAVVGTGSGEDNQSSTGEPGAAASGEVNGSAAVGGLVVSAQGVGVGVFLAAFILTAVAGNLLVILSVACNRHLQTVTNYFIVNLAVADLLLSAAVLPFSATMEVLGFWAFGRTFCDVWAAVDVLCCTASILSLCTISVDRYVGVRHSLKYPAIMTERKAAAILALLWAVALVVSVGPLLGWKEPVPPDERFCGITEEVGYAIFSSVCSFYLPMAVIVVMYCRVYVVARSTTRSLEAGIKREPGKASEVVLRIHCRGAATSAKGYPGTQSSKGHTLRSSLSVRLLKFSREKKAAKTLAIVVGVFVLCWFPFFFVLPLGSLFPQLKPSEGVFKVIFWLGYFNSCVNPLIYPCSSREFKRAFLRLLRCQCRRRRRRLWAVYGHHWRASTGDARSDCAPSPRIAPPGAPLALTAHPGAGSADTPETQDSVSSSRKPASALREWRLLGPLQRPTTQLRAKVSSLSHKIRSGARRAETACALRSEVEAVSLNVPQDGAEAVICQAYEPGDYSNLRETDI
T1 sequence (P43140 whole entry): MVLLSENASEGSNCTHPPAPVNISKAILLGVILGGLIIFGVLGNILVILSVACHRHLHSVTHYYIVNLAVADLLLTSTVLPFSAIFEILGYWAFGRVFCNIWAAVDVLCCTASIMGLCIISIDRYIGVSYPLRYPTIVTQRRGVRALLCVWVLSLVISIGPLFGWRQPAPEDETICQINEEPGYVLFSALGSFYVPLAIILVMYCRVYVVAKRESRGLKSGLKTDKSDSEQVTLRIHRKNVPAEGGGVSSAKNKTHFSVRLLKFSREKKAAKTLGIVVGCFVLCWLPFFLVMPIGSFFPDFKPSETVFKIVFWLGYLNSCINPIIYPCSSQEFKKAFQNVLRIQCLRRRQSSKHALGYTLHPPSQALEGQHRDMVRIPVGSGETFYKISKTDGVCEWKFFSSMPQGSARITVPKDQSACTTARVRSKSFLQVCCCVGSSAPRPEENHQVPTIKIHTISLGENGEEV
Procedure, shortened: (§1)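 Filtration binding technique applied to rat or guinea pig brain tissue. Tissues, buffers, radioligands and incubation conditions per earlier methods. Ki computed using radioligand KD values from the literature.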

[5] = biological target: T2, Adrenergic receptor alpha-2 (Rattus norvegicus, UniProt P22086+P19328+P22909); test: Compound was evaluated for binding activity against [3H]clonidine as radioligand for alpha-2 adrenergic receptor; assay type: protein assay; procedure, shortened: as §1
T2 sequence (P22086 whole entry): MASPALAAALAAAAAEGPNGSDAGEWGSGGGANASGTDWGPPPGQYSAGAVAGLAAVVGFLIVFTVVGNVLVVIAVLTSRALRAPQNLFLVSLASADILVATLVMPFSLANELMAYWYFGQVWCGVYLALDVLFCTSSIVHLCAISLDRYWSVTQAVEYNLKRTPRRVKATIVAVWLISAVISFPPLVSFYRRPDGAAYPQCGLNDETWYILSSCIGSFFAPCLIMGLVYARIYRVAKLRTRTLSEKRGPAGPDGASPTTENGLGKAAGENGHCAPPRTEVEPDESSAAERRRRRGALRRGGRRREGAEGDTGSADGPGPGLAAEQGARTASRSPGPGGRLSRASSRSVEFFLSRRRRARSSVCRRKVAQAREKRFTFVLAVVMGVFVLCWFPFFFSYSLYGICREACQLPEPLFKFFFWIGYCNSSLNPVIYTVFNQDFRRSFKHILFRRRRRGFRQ
T2 sequence (P19328 whole entry): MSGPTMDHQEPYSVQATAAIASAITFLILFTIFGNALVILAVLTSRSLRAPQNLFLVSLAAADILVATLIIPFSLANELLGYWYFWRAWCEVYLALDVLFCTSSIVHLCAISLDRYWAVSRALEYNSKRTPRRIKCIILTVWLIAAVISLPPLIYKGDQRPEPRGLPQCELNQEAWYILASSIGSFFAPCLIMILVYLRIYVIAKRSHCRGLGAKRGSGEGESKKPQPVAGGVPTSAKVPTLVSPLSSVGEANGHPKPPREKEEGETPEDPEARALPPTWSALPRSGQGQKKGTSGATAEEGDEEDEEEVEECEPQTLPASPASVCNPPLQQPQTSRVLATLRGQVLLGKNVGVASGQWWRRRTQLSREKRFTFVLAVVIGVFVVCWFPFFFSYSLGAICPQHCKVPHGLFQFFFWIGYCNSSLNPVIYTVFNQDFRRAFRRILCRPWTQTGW
T2 sequence (P22909 whole entry): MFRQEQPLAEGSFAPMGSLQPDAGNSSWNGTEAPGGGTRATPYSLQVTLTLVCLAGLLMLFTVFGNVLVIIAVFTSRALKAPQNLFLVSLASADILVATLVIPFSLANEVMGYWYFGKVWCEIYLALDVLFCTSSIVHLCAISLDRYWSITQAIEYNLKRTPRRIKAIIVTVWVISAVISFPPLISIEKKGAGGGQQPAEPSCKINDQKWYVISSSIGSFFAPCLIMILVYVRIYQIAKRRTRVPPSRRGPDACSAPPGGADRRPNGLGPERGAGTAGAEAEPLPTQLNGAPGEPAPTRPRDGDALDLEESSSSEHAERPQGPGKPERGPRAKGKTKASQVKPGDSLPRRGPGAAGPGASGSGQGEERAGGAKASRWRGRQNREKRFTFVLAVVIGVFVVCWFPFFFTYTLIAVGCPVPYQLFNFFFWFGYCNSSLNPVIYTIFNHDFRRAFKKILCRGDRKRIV

[6] = biological target: Adrenergic receptor beta (Rattus norvegicus, UniProt P18090+P10608+P26255); test: Compound was evaluated for binding activity against [3H]dihydroalprenolol as radioligand for beta adrenergic receptor; assay type: protein assay; procedure, shortened: as §1
[7] = biological target: Histamine H1 receptor (Rattus norvegicus, UniProt P31390); test: Compound was evaluated for binding activity against [3H]pyrilamine as radioligand for Histamine H1 receptor; procedure, shortened: as §1
Histamine H1 receptor, sequence (P31390 whole entry): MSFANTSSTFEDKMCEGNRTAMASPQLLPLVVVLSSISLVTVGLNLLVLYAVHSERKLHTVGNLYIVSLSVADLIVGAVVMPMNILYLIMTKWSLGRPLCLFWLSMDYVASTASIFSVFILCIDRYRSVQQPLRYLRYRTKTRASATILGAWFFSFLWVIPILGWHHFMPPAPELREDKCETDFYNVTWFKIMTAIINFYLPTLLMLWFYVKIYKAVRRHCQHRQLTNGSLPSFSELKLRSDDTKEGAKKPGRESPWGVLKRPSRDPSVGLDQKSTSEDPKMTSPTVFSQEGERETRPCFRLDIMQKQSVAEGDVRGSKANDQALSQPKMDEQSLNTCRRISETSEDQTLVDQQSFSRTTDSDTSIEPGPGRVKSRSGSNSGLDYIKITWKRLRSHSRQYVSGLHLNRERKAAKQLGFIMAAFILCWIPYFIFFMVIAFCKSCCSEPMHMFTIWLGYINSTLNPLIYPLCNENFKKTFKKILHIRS

[8] = Compound was evaluated at membrane-bound receptor (M+L+P fraction) from rat frontal cortex; assay type: tissue-based
Procedure, shortened: (§2)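 Rat frontal cortex (M+L+P) fraction, diluted 1:100 w/v, in 50 mM Tris-HCl pH 7.7. Incubated 15 min at 37 °C with 1 nM [3H]-7-aminoketanserin (final) and unlabeled drug. Stopped by rapid GF/B filtration with two ice-cold buffer rinses, then scintillation counting. IC50 from two experiments in triplicate; Ki by Cheng-Prusoff.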

[9] = species: Rattus norvegicus; test: (§3) Number of binding sites of the receptor was determined
Procedure, shortened: (§4)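 Saturation binding of [3H]-7-aminoketanserin to rat frontal cortex (M+L+P) fraction (three experiments) or solubilized preparation (two experiments), each in triplicate. Specific binding is total minus binding with a 1000-fold methysergide excess. Bmax and KD taken from computer-fitted Scatchard plots.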

[10] = Binding affinity for membrane-bound 5-HT-S2 receptor; design: species or system Rattus norvegicus; procedure, shortened: as §2
[11] = biological target: T3, Serotonin 1 (5-HT1) receptor (Rattus norvegicus, UniProt P28564+P30940+P19327+P28565); test: Compound was evaluated for binding activity against [3H]-5-HT as radioligand for serotonin S1 receptor; assay type: protein assay; procedure, shortened: as §1
[12] = biological target: T3, Serotonin 1 (5-HT1) receptor; test: Compound was evaluated for binding activity against [3H]5-HT as radioligand for serotonin S1 receptor; assay type: protein assay; procedure, shortened: as §1
[13] = Binding affinity for detergent solubilized 5-HT-S2 receptor; design: species or system Rattus norvegicus
Procedure, shortened: (§5)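 Rat frontal cortex microsomal fraction solubilized for 12 min at 4 °C in CHAPS/NaCl medium (13.6 mM CHAPS, 2.8 M NaCl, pH 7.2), centrifuged at 180000 g, and supernatant diluted to 1:16 w/v. Incubated 15 min at 30 °C with 2 nM [3H]-7-aminoketanserin (final) and drug. Free ligand removed by charcoal/BSA, supernatant counted. IC50 from two triplicate experiments; Ki by Cheng-Prusoff.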

[14] = Compound was evaluated at solubilized receptor (CHAPS/salt-solubilized preparation) from rat frontal cortex; assay type: tissue-based; procedure, shortened: as §5
[15] = species: Rattus norvegicus; test: as §3; procedure, shortened: as §4; remark: listed apart in the source
[16] = biological target: D(2) dopamine receptor (Rattus norvegicus, UniProt P61169); test: Compound was evaluated for binding activity against [3H]haloperidol as radioligand for Dopamine receptor D2; procedure, shortened: as §1
D(2) dopamine receptor, sequence (P61169 whole entry): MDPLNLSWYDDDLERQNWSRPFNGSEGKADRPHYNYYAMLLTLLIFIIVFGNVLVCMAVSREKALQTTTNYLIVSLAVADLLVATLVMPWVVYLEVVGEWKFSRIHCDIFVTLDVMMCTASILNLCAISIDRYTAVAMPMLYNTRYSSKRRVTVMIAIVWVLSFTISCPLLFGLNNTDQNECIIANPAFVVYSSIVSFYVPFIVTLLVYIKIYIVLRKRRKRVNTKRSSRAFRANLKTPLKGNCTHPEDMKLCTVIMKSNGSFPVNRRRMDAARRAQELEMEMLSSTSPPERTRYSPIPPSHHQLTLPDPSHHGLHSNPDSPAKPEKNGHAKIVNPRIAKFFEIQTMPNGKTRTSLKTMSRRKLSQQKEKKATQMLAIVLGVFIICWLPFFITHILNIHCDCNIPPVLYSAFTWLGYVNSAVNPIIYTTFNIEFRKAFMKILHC

[17] = biological target: Muscarinic acetylcholine receptor; test: Compound was evaluated for binding activity against [3H]dexetimide as radioligand for muscarinic-acetylcholine receptor; assay type: protein assay; procedure, shortened: as §1
[18] = biological target: Serotonin 2 (5-HT2) receptor (Rattus norvegicus, UniProt P30994+P08909+P14842); test: Evaluated for binding activity against [3H]ketanserin as radioligand for 5-hydroxytryptamine 2 receptor; assay type: protein assay; procedure, shortened: as §1

## (-)-BUTACLAMOL
[1]
  -Log IC50: 4.56
  Ki: 13800 nM
[2]
  -Log IC50: 4.9
  Ki: 3260 nM

## CN1CCN2c3ccccc3Cc3ccccc3C2C1 (stereo unspecified) [MIANSERIN]
[1]
  Ki: 13.5 nM
  IC50: 26.9 nM
[2]
  Ki: 3.04 nM
  IC50: 11.7 nM

## COc1cc2nc(N3CCN(C(=O)c4ccco4)CC3)nc(N)c2cc1OC [PRAZOSIN]
[1]
  Ki: 19900 nM
  IC50: 39800 nM
[2]
  Ki: 11600 nM
  IC50: 44700 nM

## NC(=O)C1(N2CCCCC2)CCN(CCCC(=O)c2ccc(F)cc2)CC1 [PIPAMPERONE]
[1]
  Ki: 9.53 nM
  IC50: 19.1 nM
[2]
  Ki: 1.39 nM
  IC50: 5.37 nM

## NCCc1c[nH]c2ccc(O)cc12 [SEROTONIN]
[1]
  Ki: 14100 nM
  IC50: 28200 nM
[2]
  Ki: 919 nM
  IC50: 3550 nM

## O=c1[nH]c2ccccc2n1CCCN1CCC(n2c(=O)[nH]c3cc(Cl)ccc32)CC1 [DOMPERIDONE]
[1]
  Ki: 998 nM
  IC50: 2000 nM
[2]
  Ki: 152 nM
  IC50: 589 nM

## Cc1nc2ccccn2c(=O)c1CCN1CCC(C(=O)c2ccc(F)cc2)CC1 [PIRENPERONE]
[1]
  Ki: 3.54 nM
  IC50: 7.08 nM
[2]
  Ki: 0.47 nM
  IC50: 1.82 nM

## O=C(c1ccc(F)cc1)C1CCN(CCn2c(=O)[nH]c3ccccc3c2=O)CC1 [KETANSERIN]
[1]
  Ki: 3.97 nM
  IC50: 7.94 nM
[2]
  Ki: 0.68 nM
  IC50: 2.63 nM

## COc1ccc(CN(CCN(C)C)c2ccccn2)cc1 [PYRILAMINE]
[1]
  Ki: 9980 nM
  IC50: 20000 nM
[2]
  Ki: 1030 nM
  IC50: 3980 nM

## Nc1ccc2c(=O)n(CCN3CCC(C(=O)c4ccc(F)cc4)CC3)c(=O)[nH]c2c1
[3]
  T1/2: 12.4 min
  half-life: 7.8 min
[4]
  -Log IC50: 7.82
  Ki: 5.49 nM
[5]
  -Log IC50: < 6
[6]
  -Log IC50: < 6
[7]
  IC50: 2.24 nM
  Ki: 1.22 nM
[8]
  -Log IC50: 8.86
  Ki: 0.36 nM
[9]
  Bmax: 37 fmol/mg
[10]
  Kd: 0.35 nM
[11]
  -Log IC50: 5.25
[12]
  Ki: 4416 nM
[13]
  Kd: 2.03 nM
[14]
  -Log IC50: 8.35
  Ki: 2.23 nM
[15]
  Bmax: 4.18 fmol/mg
[16]
  IC50: 417 nM
  Ki: 164 nM
[17]
  -Log IC50: < 6
[18]
  -Log IC50: 9.25
  Ki: 0.17 nM

## CN(C)CCc1c[nH]c2ccc(O)cc12 [BUFOTENINE]
[1]
  Ki: 6300 nM
  IC50: 12600 nM
[2]
  Ki: 341 nM
  IC50: 1320 nM

## COc1cccc(OC)c1OCCNCC1COc2ccccc2O1 (stereo unspecified)
[1]
  Ki: 3880 nM
  IC50: 7760 nM
[2]
  Ki: 697 nM
  IC50: 2690 nM

## Cc1nc2sccn2c(=O)c1CCN1CCC(=C(c2ccc(F)cc2)c2ccc(F)cc2)CC1 [RITANSERIN]
[1]
  Ki: 7.06 nM
  IC50: 14.1 nM
[2]
  Ki: 0.9 nM
  IC50: 3.47 nM

— ChEMBL document CHEMBL1123428, “In vitro labeling of serotonin-S2 receptors: synthesis and binding characteristics of [3H]-7-aminoketanserin” (J Med Chem, 1986)
